ChEMBL document CHEMBL1165976, “Synthesis and characterization of N,N-dialkyl and N-alkyl-N-aralkyl fenpropimorph-derived compounds as high affinity ligands for sigma receptors” (Bioorg Med Chem, 2010)

Legend:
[1] = Selectivity ratio of Ki for sigma 2 receptor in rat liver membranes to Ki for sigma 1 receptor in guinea pig liver homogenates; type: cell membranes; details: Membrane
[2] = Displacement of [3H]-ditolyl guanidine from sigma 2 receptor in rat liver membranes after 1 hr by liquid scintillation counting; type: cell membranes, Membrane
[3] = biological target: Sigma non-opioid intracellular receptor 1 (Cavia porcellus, UniProt Q60492); experiment: Displacement of (+)-[3H]pentazocine from sigma 1 receptor in guinea pig liver homogenates after 1 hr by liquid scintillation counting; type: tissue-based
Sigma non-opioid intracellular receptor 1, sequence (Q60492 whole entry): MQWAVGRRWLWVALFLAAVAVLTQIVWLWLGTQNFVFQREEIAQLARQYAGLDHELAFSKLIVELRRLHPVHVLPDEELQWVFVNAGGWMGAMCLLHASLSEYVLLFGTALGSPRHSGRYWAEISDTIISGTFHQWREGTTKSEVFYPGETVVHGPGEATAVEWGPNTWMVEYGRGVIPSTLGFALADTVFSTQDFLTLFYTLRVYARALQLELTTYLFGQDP
Procedure, shortened: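 Microsomal membranes (17,000 g then 100,000 g pellets) from guinea pig liver, 25 µg/well, with 10 nM (+)-[3H]pentazocine and serial competitor concentrations for 1 h at 30°C. Filtered on 0.5% PEI-treated GF/B filters; bound label counted by liquid scintillation. Nonlinear regression, single-site fit; Ki by Cheng-Prusoff.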

HT-29 = experiment: Cytotoxicity against human HT-29 cells; type: functional, cell-based
SF-268 = experiment: Cytotoxicity against human SF268 cells; type: functional, cell-based
DU-145 = experiment: Cytotoxicity against human DU145 cells; type: functional, cell-based
MDA-MB-231 = experiment: Cytotoxicity against human MDA-MB-231 cells; type: functional, cell-based
MCF7 = experiment: Cytotoxicity against human MCF7 cells; type: functional, cell-based
NCI-H460 = experiment: Cytotoxicity against human NCI-H460 cells; type: functional, cell-based
SK-OV-3 = experiment: Cytotoxicity against human SKOV3 cells; type: functional, cell-based
HCT-15 = experiment: Cytotoxicity against human HCT15 cells; type: functional, cell-based
MCF-10A = experiment: Cytotoxicity against human MCF10A cells; type: functional, cell-based
[4] = Cytotoxicity against human H1299 cells; type: functional, cell-based; details: NCI-H1299
A549 = experiment: Cytotoxicity against human A549 cells; type: functional, cell-based

SMILES	Ratio Ki [1]	Ki ([2]; read-out: Ki) [µM]	Ki ([3]; read-out: Ki) [µM]	Ki [2]	Ki [3]	IC50 (HT-29) [µM]	IC50 (SF-268) [µM]	IC50 (DU-145) [µM]	IC50 (MDA-MB-231) [µM]	IC50 (MCF7) [µM]	IC50 (NCI-H460) [µM]	IC50 (SK-OV-3) [µM]	IC50 (HCT-15) [µM]	IC50 (MCF-10A) [µM]	IC50 [4] [µM]	IC50 (A549) [µM]
CCCN(CCCc1ccc([N+](=O)[O-])cc1)CCc1ccc(N)cc1	13.9	0.0836	0.006	–	–	> 100	> 100	> 100	> 100	88.1	> 100	> 100	> 100	> 100	> 100	> 100
CCCNCCc1ccc([N+](=O)[O-])cc1	23.8	53.6	2.25	–	–	–	–	–	–	–	–	–	–	–	–	–
CCCCN(CCCC)C(=O)CCc1ccc(F)cc1	3.94	126	32.1	–	–	–	–	–	–	–	–	–	–	–	–	–
CCCN(CCCc1ccc(F)cc1)Cc1ccc(N=[N+]=[N-])c(I)c1	> 571	–	89	–	–	–	–	–	–	–	–	–	–	–	–	–
CCCN(Cc1cccc([N+](=O)[O-])c1)C(=O)CCc1ccc(F)cc1	–	236	–	–	Not Active	–	–	–	–	–	–	–	–	–	–	–
CCCNCCCc1ccc(F)cc1	2.53	0.23	0.091	–	–	–	–	–	–	–	–	–	–	–	–	–
CCCN(CCCc1ccc(F)cc1)CCc1ccc(N)cc1	0.046	0.12	2.59	–	–	> 100	> 100	> 100	68.1	41.3	44.8	20.2	> 100	> 100	> 100	> 100
CCCCN(CCCC)CCCc1ccc(F)cc1	38.7	0.685	0.0177	–	–	> 100	> 100	> 100	> 100	> 100	> 100	56.2	> 100	> 100	> 100	> 100
CCCCN(CCCC)CCCc1ccc([N+](=O)[O-])cc1	1350	0.404	0.0003	–	–	> 100	> 100	32.7	57.1	22.4	40.5	27.9	> 100	> 100	> 100	> 100

Now from value to compound, other results behind:

Ratio Ki [1]	Ki ([2]; read-out: Ki) [µM]	Ki ([3]; read-out: Ki) [µM]	Ki [2]	Ki [3]	SMILES	IC50 (HT-29) [µM]	IC50 (SF-268) [µM]	IC50 (DU-145) [µM]	IC50 (MDA-MB-231) [µM]	IC50 (MCF7) [µM]	IC50 (NCI-H460) [µM]	IC50 (SK-OV-3) [µM]	IC50 (HCT-15) [µM]	IC50 (MCF-10A) [µM]	IC50 [4] [µM]	IC50 (A549) [µM]
0.339	133	–	–	–	CCCN(CCCc1ccc(F)cc1)Cc1ccc(N)c(I)c1	–	–	–	–	–	–	–	–	–	–	–
–	–	53.6	Not Active	–	CCCCCCCCN(CCCCCCCC)C(=O)CCc1ccc(F)cc1	–	–	–	–	–	–	–	–	–	–	–
0.178	1.29	7.24	–	–	CCCN(CCCc1ccc(F)cc1)CCc1ccc(N=[N+]=[N-])c(I)c1	36.4	38.8	13.1	21.6	16.8	40.3	> 100	54.1	88.6	90.8	> 100
13.1	2.15	0.164	–	–	CCCN(CCCc1ccc(F)cc1)Cc1ccc(N)cc1	> 100	> 100	> 100	> 100	> 100	> 100	> 100	> 100	> 100	> 100	> 100
2.49	1.65	0.665	–	–	CCCCCCCCN(CCCCCCCC)CCCc1ccc(F)cc1	–	–	–	–	–	–	–	–	–	–	–
